Experimental data published in ChEMBL document CHEMBL3808283, “Biological Characterization and in Vivo Assessment of the Activity of a New Synthetic Macrocyclic Antifungal Compound” (J Med Chem, 2016).
≈ marks a conversion by molar mass, not a printed value. Calls of active or inactive are those of the source. The calls are words filed in the database; no cut-off is given here.

Legend:
Cryptococcus neoformans [1] = assay: Antifungal activity against Cryptococcus neoformans up to 96 hrs by broth dilution assay; assay type: functional, organism-based
Candida albicans [2] = assay: Upregulation of ARE2 gene expression in Candida albicans SC5314 at 3 uM after 45 mins by microarray method relative to control; assay type: functional
Outline: (§1)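 Log-phase C. albicans SC5314 in liquid YEPD exposed to 3 µM final for 15 or 45 min; untreated controls taken at the same time points. Three biological replicates. RNA extracted by glass-bead/phenol-chloroform method and integrity checked. One-color Cy3-labeled cRNA (600 ng) hybridized 17 h at 65 °C to 8 × 15K arrays. Expression expressed as fold change versus control.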

Candida albicans [3] = assay: Upregulation of orf19.4907 gene expression in Candida albicans SC5314 at 3 uM after 15 mins by microarray method relative to control; assay type: functional
Outline: (§2)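 Log-phase cultures in liquid YEPD were exposed to 3 µM compound (final) for 15 or 45 min, with untreated controls sampled at the same times, in three biological replicates. Total RNA was extracted by glass-bead/phenol-chloroform disruption and integrity-checked. One-color Cy3-labelled cRNA (600 ng) was hybridized for 17 h at 65 °C to 8 × 15K arrays, and fold change was taken versus control.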

Magnusiomyces capitatus [4] = assay: Fungicidal activity against Geotrichum capitatum at 40 uM measured at 48 hrs by time kill assay; assay type: functional
Outline: (§3)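 EUCAST broth microdilution at 37 °C. From wells at MIC, 2×, 4× and 8× MIC, 10 µL aliquots were taken, serially 10-fold diluted in saline and plated on Sabouraud dextrose agar. Plates were incubated at 37 °C for 24/48 h, and 48 h for Cryptococcus and Geotrichum. Done in duplicate, detection limit 10 CFU/mL. A drop of at least 3 Log10 CFU/mL from the initial inoculum in 24 h counts as fungicidal; a smaller drop counts as fungistatic.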

Candida albicans [5] = assay: Antifungal activity against Candida albicans ATCC 60193 measured at 72 hrs by broth dilution assay; assay type: functional; settings: ATCC 60193, 72 h
Outline: (§4)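 EUCAST broth microdilution, including the update for non-fermenting yeasts (Cryptococcus, Geotrichum), on clinical and reference yeast isolates. Incubated at 37 °C and read at 24, 48 and 72 h. MIC taken as the lowest concentration with no visible growth. For Cryptococcus and Geotrichum, MICs were read only once growth was visible in the control row.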

Candida albicans [6] = assay: Upregulation of orf19.3089 gene expression in Candida albicans SC5314 at 3 uM after 15 mins by microarray method relative to control; assay type: functional; outline: as §2
Candida parapsilosis [7] = assay: Antifungal activity against Candida parapsilosis ATCC 34136 measured at 24 hrs by broth dilution assay; assay type: functional; settings: Lodderomyces parapsilosis, ATCC 34136, 24 h; outline: as §4
Candida tropicalis [8] = assay: Antifungal activity against Candida tropicalis 86E measured at 24 hrs by broth dilution assay; assay type: functional; outline: as §4
Candida albicans [9] = assay: Upregulation of orf19.1438 gene expression in Candida albicans SC5314 at 3 uM after 15 mins by microarray method relative to control; assay type: functional; outline: as §1
Candida parapsilosis [10] = assay: Fungicidal activity against Candida parapsilosis 81E at 40 uM after 24 to 48 hrs by time kill assay; assay type: functional, organism-based; outline: as §3
Candida albicans [11] = assay: Upregulation of CRZ2 gene expression in Candida albicans SC5314 at 3 uM after 15 mins by microarray method relative to control; assay type: functional; outline: as §1
Pichia kudriavzevii [12] = assay: Fungicidal activity against Candida krusei ATCC 14243 assessed as reduction in CFU at 80 uM measured at 24 hrs by time kill assay relative to control; assay type: functional; settings: ATCC 14243, 24 h; outline: as §3
Candida parapsilosis [13] = assay: Ratio of MIC at 24 hrs to MIC at 48 hrs for Candida parapsilosis 64E; assay type: functional
Outline: (§5)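 MICs by EUCAST broth microdilution, with the update for non-fermenting yeasts, incubated at 37 °C. Read at 24, 48 and 72 h as the lowest concentration preventing visible growth.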

Candida albicans [14] = assay: Antifungal activity against Candida albicans 4T measured at 24 hrs by broth dilution assay; assay type: functional; outline: as §4
Candida albicans [15] = assay: Upregulation of orf19.1887 gene expression in Candida albicans SC5314 at 3 uM after 45 mins by microarray method relative to control; assay type: functional; outline: as §2
Candida albicans [16] = assay: Upregulation of CDR2 gene expression in Candida albicans SC5314 at 3 uM after 15 mins by microarray method relative to control; assay type: functional; outline: as §1
Candida parapsilosis [17] = assay: Ratio of MIC at 24 hrs to MIC at 48 hrs for Candida parapsilosis 81E; assay type: functional; outline: as §5
Candida tropicalis [18] = assay: Fungicidal activity against Candida tropicalis 86E assessed as reduction in CFU at 20 uM measured at 24 hrs by time kill assay relative to control; assay type: functional; outline: as §3
Candida albicans [19] = assay: Antifungal activity against Candida albicans 4T measured at 72 hrs by broth dilution assay; assay type: functional; outline: as §4
Candida albicans [20] = assay: Upregulation of ERG2 gene expression in Candida albicans SC5314 at 3 uM after 45 mins by microarray method relative to control; assay type: functional; outline: as §1
Candida albicans [21] = assay: Antifungal activity against Candida albicans 53T measured at 48 hrs by broth dilution assay; assay type: functional; outline: as §4
Candida albicans [22] = assay: Antifungal activity against Candida albicans 53T measured at 24 hrs by broth dilution assay; assay type: functional; outline: as §4
Candida albicans [23] = assay: Upregulation of FCR1 gene expression in Candida albicans SC5314 at 3 uM after 45 mins by microarray method relative to control; assay type: functional; outline: as §1
Candida parapsilosis [24] = assay: Antifungal activity against Candida parapsilosis ATCC 34136 measured at 48 hrs by broth dilution assay; assay type: functional; settings: Lodderomyces parapsilosis, ATCC 34136, 48 h; outline: as §4
[25] = Antifungal activity against Geotrichum silvicola measured at 72 hrs by broth dilution assay; assay type: functional; outline: as §4
Pichia kudriavzevii [26] = assay: Antifungal activity against Candida krusei 193T measured at 48 hrs by broth dilution assay; assay type: functional; outline: as §4
Candida albicans [27] = assay: Upregulation of orf19.4531 gene expression in Candida albicans SC5314 at 3 uM after 15 mins by microarray method relative to control; assay type: functional; outline: as §2
Magnusiomyces capitatus [28] = assay: Antifungal activity against Geotrichum capitatum measured at 72 hrs by broth dilution assay; assay type: functional; outline: as §4
Nakaseomyces glabratus = assay: Antifungal activity against Candida glabrata 70 measured at 24 hrs by broth dilution assay; assay type: functional; settings: Nakaseomyces glabratus, 70, 24 h; outline: as §4
Cryptococcus neoformans [29] = assay: Antifungal activity against Cryptococcus neoformans measured at 24 hrs by broth dilution assay; assay type: functional, organism-based; outline: as §4
Candida tropicalis [30] = assay: Ratio of MIC at 24 hrs to MIC at 48 hrs for Candida tropicalis 86E; assay type: functional; outline: as §5
Candida albicans [31] = assay: Upregulation of CDR1 gene expression in Candida albicans SC5314 at 3 uM after 15 mins by microarray method relative to control; assay type: functional; outline: as §1
Candida albicans [32] = assay: Upregulation of orf19.1438 gene expression in Candida albicans SC5314 at 3 uM after 45 mins by microarray method relative to control; assay type: functional; outline: as §1
Candida albicans [33] = assay: Upregulation of CDR1 gene expression in Candida albicans SC5314 at 3 uM after 45 mins by microarray method relative to control; assay type: functional; outline: as §1
Candida albicans [34] = assay: Upregulation of orf19.2726 gene expression in Candida albicans SC5314 at 3 uM after 45 mins by microarray method relative to control; assay type: functional; outline: as §2
Pichia kudriavzevii [35] = assay: Antifungal activity against Candida krusei ATCC 14243 measured at 48 hrs by broth dilution assay; assay type: functional; settings: ATCC 14243, 48 h; outline: as §4
Magnusiomyces capitatus [36] = assay: Antifungal activity against Geotrichum capitatum up to 96 hrs by broth dilution assay; assay type: functional

## C/C=C/CNC(=N)NCCCCCCCCN1CCCCCCCCNC(=N)NC1=O
Cryptococcus neoformans [1]
  Activity: Active
Candida albicans [2]
  fold change (FC): 2.88
Candida albicans [3]
  fold change (FC): 3.9
Magnusiomyces capitatus [4]
  Activity: Active
Candida albicans [5]
  MIC: 5 µM (≈ 2.18 µg/mL)
Candida albicans [6]
  fold change (FC): 2.39
Candida parapsilosis [7]
  MIC: 10 µM (≈ 4.36 µg/mL)
Candida tropicalis [8]
  MIC: 2.5 µM (≈ 1.09 µg/mL)
Candida albicans [9]
  fold change (FC): 6.13
Candida parapsilosis [10]
  Activity: Active
Candida albicans [11]
  fold change (FC): 2.28
Pichia kudriavzevii [12]
  inhibition at 80 µM: 99.9%
Candida parapsilosis [13]
  Ratio: 2
Candida albicans [14]
  MIC: 5 µM (≈ 2.18 µg/mL)
Candida albicans [15]
  fold change (FC): 3.44
Candida albicans [16]
  fold change (FC): 71.84
Candida parapsilosis [17]
  Ratio: 2
Candida tropicalis [18]
  inhibition at 20 µM: 99.9%
Candida albicans [19]
  MIC: 5 µM (≈ 2.18 µg/mL)
Candida albicans [20]
  fold change (FC): 2.83
Candida albicans [21]
  MIC: 5 µM (≈ 2.18 µg/mL)
Candida albicans [22]
  MIC: 5 µM (≈ 2.18 µg/mL)
Candida albicans [23]
  fold change (FC): 5.88
Candida parapsilosis [24]
  MIC: 80 µM (≈ 34.9 µg/mL)
[25]
  MIC: 10 µM (≈ 4.36 µg/mL)
Pichia kudriavzevii [26]
  MIC: 80 µM (≈ 34.9 µg/mL)
Candida albicans [27]
  fold change (FC): 17.22
Magnusiomyces capitatus [28]
  MIC: 10 µM (≈ 4.36 µg/mL)
Nakaseomyces glabratus
  MIC: > 80 µM
Cryptococcus neoformans [29]
  Activity: Active
Candida tropicalis [30]
  Ratio: 2
Candida albicans [31]
  fold change (FC): 3.07
Candida albicans [32]
  fold change (FC): 17.28
Candida albicans [33]
  fold change (FC): 3.75
Candida albicans [34]
  fold change (FC): 6.56
Pichia kudriavzevii [35]
  MIC: 80 µM (≈ 34.9 µg/mL)
Magnusiomyces capitatus [36]
  Activity: Active
